Data published in ChEMBL document CHEMBL1148731, “An integrated computational approach to the phenomenon of potent and selective inhibition of aurora kinases B and C by a series of 7-substituted indirubins” (J Med Chem, 2007).

Columns and labels:
Aurora kinase C = biological target: T1, Aurora kinase C (Homo sapiens, UniProt Q9UQB9); test: Inhibition of human recombinant aurora C kinase
T1 sequence (Q9UQB9 whole entry): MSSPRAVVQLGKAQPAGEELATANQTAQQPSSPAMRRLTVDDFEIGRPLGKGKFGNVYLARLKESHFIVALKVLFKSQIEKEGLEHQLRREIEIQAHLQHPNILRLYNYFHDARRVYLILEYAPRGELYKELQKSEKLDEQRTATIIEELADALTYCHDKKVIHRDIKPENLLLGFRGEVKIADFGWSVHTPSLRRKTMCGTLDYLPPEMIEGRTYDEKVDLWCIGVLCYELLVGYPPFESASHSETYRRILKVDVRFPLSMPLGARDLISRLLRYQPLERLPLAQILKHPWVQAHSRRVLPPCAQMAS
Procedure, shortened: (§1)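 Recombinant human Aurora kinase (A, B or C); myelin basic protein substrate (1 mg/mL) with 15 µM [γ-33P]ATP in buffer C (25 mM Mops pH 7.2, 60 mM β-glycerophosphate, 15 mM p-nitrophenylphosphate, 5 mM EGTA, 15 mM MgCl2, 1 mM DTT, 1 mM vanadate, 1 mM phenylphosphate), 30 min at 30 °C. Stopped by spotting on P81 paper, washed in 1% phosphoric acid, scintillation counted. IC50 from dose-response curves over various concentrations.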

Aurora kinase A = biological target: T2, Aurora kinase A (Homo sapiens, UniProt O14965); test: Inhibition of human recombinant aurora A kinase
T2 sequence (O14965 whole entry): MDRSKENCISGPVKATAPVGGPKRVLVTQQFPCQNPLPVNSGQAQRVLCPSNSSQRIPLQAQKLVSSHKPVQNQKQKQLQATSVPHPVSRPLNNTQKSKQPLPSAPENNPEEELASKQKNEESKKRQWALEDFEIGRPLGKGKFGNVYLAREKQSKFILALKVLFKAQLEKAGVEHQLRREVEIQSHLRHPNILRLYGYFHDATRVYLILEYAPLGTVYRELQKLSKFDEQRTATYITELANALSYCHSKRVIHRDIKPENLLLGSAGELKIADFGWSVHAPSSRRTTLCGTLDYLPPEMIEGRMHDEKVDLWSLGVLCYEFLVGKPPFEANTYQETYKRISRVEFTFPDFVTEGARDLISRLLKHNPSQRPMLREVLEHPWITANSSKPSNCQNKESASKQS

Aurora kinase B = Aurora kinase B (Homo sapiens, UniProt Q96GD4); test: Inhibition of human recombinant aurora B kinase; procedure, shortened: as §1
Aurora kinase B, sequence (Q96GD4 whole entry): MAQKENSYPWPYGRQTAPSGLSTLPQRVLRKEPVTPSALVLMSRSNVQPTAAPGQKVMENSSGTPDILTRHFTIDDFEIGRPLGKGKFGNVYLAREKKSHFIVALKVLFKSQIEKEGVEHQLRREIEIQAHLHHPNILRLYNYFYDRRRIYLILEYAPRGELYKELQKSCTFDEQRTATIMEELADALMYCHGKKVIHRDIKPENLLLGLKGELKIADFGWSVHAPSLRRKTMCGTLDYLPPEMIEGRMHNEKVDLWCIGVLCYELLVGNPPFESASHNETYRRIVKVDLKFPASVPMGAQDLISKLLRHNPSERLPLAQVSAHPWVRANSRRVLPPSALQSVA

Structure (SMILES) | IC50 (Aurora kinase C) [µM] | IC50 (Aurora kinase A) [µM] | IC50 (Aurora kinase B) [µM]
CO/N=C1\C(=C2\C(=O)Nc3c(Br)cccc32)Nc2ccccc21 | > 100 | > 100 | > 100
O=C1C(c2c(O)[nH]c3c(Cl)cccc23)=Nc2ccccc21 | > 100 | > 100 | > 100
CC(=O)O/N=C1\C(=C2\C(=O)Nc3c(Cl)cccc32)Nc2ccccc21 | > 100 | > 100 | > 100
O=C1C(c2c(O)[nH]c3c(I)cccc23)=Nc2ccccc21 | > 100 | > 100 | > 100
O=C1C(c2c(O)[nH]c3c(F)cccc23)=Nc2ccccc21 | > 100 | > 100 | > 100
CO/N=C1\C(=C2\C(=O)Nc3c(F)cccc32)Nc2ccccc21 | > 100 | > 100 | > 100
CO/N=C1\C(=C2\C(=O)Nc3c(Cl)cccc32)Nc2ccccc21 | > 100 | > 100 | > 100
O=C1C(c2c(O)[nH]c3c(Br)cccc23)=Nc2ccccc21 | > 100 | > 100 | > 100
CO/N=C1\C(=C2\C(=O)Nc3c(I)cccc32)Nc2ccccc21 | > 100 | > 100 | > 100

Now those with a lower IC50 (Aurora kinase C), led by results:

IC50 (Aurora kinase C) [µM] | IC50 (Aurora kinase A) [µM] | IC50 (Aurora kinase B) [µM] | Structure (SMILES)
28 | > 100 | > 100 | CC(=O)O/N=C1\C(=C2\C(=O)Nc3c(I)cccc32)Nc2ccccc21
4.5 | > 100 | 20 | CC(=O)O/N=C1\C(=C2\C(=O)Nc3c(Br)cccc32)Nc2ccccc21
1 | 20 | 8 | CC(=O)O/N=C1\C(=C2\C(=O)Nc3c(F)cccc32)Nc2ccccc21
1 | 2 | 7 | O=Nc1c(-c2c(O)[nH]c3c(F)cccc23)[nH]c2ccccc12
0.9 | > 100 | 8 | O=Nc1c(-c2c(O)[nH]c3c(Cl)cccc23)[nH]c2ccccc12
0.7 |  | 4.6 | O=Nc1c(-c2c(O)[nH]c3c(Br)cccc23)[nH]c2ccccc12
0.7 | 2.3 | 2.1 | CC(=O)O/N=C1\C(c2c(O)[nH]c3ccccc23)=Nc2ccccc21
0.6 | > 100 | 10 | O=Nc1c(-c2c(O)[nH]c3c(I)cccc23)[nH]c2ccccc12
0.4 | 4.3 | 3 | CO/N=C1\C(c2c(O)[nH]c3ccccc23)=Nc2ccccc21
0.3 | 4 | 2.3 | O=Nc1c(-c2c(O)[nH]c3ccccc23)[nH]c2ccccc12 [INDIRUBIN-3-MONOXIME]
0.2 |  | 0.9 | O=C1Nc2cc(Br)ccc2/C1=C1/Nc2ccccc2/C1=N\O [6BIO]
